Results published in ChEMBL document CHEMBL1157562, “Piperazinyl glutamate pyridines as potent orally bioavailable P2Y12 antagonists for inhibition of platelet aggregation” (J Med Chem, 2010).

Assays:
[1] = target: P2Y purinoceptor 12 (Homo sapiens, UniProt Q9H244); experiment: Displacement of [33P]ADP from human recombinant P2Y12 receptor expressed in CHO cells; type: cell-based
How it was run: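 Washed membranes from CHO cells expressing synthetic human P2Y12, incubated 1 h at room temperature with 0.2 nM 33P-MeSADP in 50 mM Tris/100 mM NaCl/1 mM EDTA. Compound was tested as a 7-point 3-fold series in triplicate. Nonspecific binding was defined with 300 nM 2-MeSADP, followed by filtration.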

[2] = Antiplatelet aggregation activity against adenosine diphosphate-induced human platelet rich plasma assessed as inhibition of platelet aggregation by turbidimetric method; type: functional; settings: Homo sapiens, Platelet, Plasma
How it was run: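 Human PRP, prepared by two-step centrifugation and adjusted to 330 000 platelets/μL with PPP. Compound was preincubated 5 min at 37 °C in 0.5% DMSO, then 20 μM ADP was added. OD626 was read kinetically for 15 min at 37 °C with mixing between reads.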

[3] = test system: Platelet; experiment: Relative potency, ratio of IC50 for drug to IC50 for AZD-6140 for platelet aggregation in human platelet rich plasma; type: functional

P2Y purinoceptor 12, sequence (Q9H244 whole entry): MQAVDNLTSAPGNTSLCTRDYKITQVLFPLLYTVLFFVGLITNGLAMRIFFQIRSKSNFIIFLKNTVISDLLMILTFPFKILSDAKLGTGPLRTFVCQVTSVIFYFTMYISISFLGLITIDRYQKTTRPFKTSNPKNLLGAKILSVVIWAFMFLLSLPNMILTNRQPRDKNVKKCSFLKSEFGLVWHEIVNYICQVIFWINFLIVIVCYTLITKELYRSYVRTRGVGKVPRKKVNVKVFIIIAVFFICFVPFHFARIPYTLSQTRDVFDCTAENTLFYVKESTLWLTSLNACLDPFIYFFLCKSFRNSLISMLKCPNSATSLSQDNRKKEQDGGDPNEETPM

Ki [1]	IC50 [2]	Structure (SMILES)	Ratio IC50 [3]
0.007 µM	0.48 µM	CCCCCOC(=O)N1CCN(C(=O)[C@H](CCC(=O)O)NC(=O)c2cc(OC3CCN(C(C)C)CC3)cc(-c3ccccc3)n2)CC1	0.68
0.01 µM	2.8 µM	CCOC(=O)N1CCN(C(=O)[C@H](CCC(=O)O)NC(=O)c2cc(N3CCC(N)CC3)cc(-c3ccccc3)n2)CC1	8.1
0.0017 µM	0.32 µM	CCCCCOC(=O)N1CCN(C(=O)[C@H](CCC(=O)O)NC(=O)c2cc(C(=O)N3CCN(C(C)=O)CC3)cc(-c3ccccc3)n2)CC1	0.48
0.0026 µM	1.2 µM	CCCCCCOC(=O)N1CCN(C(=O)[C@H](CCC(=O)O)NC(=O)c2cc(N3CCC(N4CCCC4)CC3)cc(-c3ccccc3)n2)CC1	2.3
0.014 µM	8.3 µM	CCCCCCOC(=O)N1CCN(C(=O)[C@H](CCC(=O)O)NC(=O)c2cc(OCCOC)cc(-c3ccccc3)n2)CC1	7.1
0.0059 µM	2.2 µM	CCCCOC(=O)N1CCN(C(=O)[C@H](CCC(=O)O)NC(=O)c2cc(OCCCOC)cc(-c3ccccc3)n2)CC1	3.9
0.011 µM	12 µM	CCCCCOC(=O)N1CCN(C(=O)[C@H](CCC(=O)O)NC(=O)c2cc(C(=O)NCCC)cc(-c3ccccc3)n2)CC1	20
0.12 µM	36 µM	CCCOc1cc(C(=O)N[C@@H](CCC(=O)O)C(=O)N2CCN(C(=O)OCC)CC2)nc(-c2ccccc2)c1	46
0.0069 µM	2.9 µM	CCCCOC(=O)N1CCN(C(=O)[C@H](CCC(=O)O)NC(=O)c2cc(OCCCO)cc(-c3ccccc3)n2)CC1	5.1
0.005 µM	1.9 µM	CCCCOC(=O)N1CCN(C(=O)[C@H](CCC(=O)O)NC(=O)c2cc(N3CCC(N(C)C)CC3)cc(-c3ccccc3)n2)CC1	1.4
0.132 µM	13 µM	CCOC(=O)N1CCN(C(=O)[C@H](CCC(=O)O)NC(=O)c2cc(OCCCCO)cc(-c3ccccc3)n2)CC1	13
0.0088 µM	2.4 µM	CCCCCOC(=O)N1CCN(C(=O)[C@H](CCC(=O)O)NC(=O)c2cc(OCCN)cc(-c3ccccc3)n2)CC1	3
0.0023 µM	4.3 µM	CCCCCOC(=O)N1CCN(C(=O)[C@H](CCC(=O)O)NC(=O)c2cc(NC(=O)CN3CCN(C)CC3)cc(-c3ccccc3)n2)CC1	4.1
0.064 µM	0.56 µM	CCCCOC(=O)N1CCN(C(=O)[C@H](CCC(=O)O)NC(=O)c2cc(N3CCC(N4CCCC4)CC3)cc(-c3ccccc3)n2)CC1	1.7
0.0026 µM	0.63 µM	CCCCCOC(=O)N1CCN(C(=O)[C@H](CCC(=O)O)NC(=O)c2cc(C(=O)N(C)CCCOC)cc(-c3ccccc3)n2)CC1	1.4
0.02 µM	21 µM	CCCCCCOC(=O)N1CCN(C(=O)[C@H](CCC(=O)O)NC(=O)c2cc(O)cc(-c3ccccc3)n2)CC1	21
0.0021 µM	1 µM	CCCCOC(=O)N1CCN(C(=O)[C@H](CCC(=O)O)NC(=O)c2cc(OC(=O)N3CCC(OCC)CC3)cc(-c3ccccc3)n2)CC1	1.2
0.0079 µM	17 µM	CCCCCOC(=O)N1CCN(C(=O)[C@H](CCC(=O)O)NC(=O)c2cc(OCC)cc(-c3ccccc3)n2)CC1	23

Ki [1]	IC50 [2]	Structure (SMILES)	Ratio IC50 [3]
0.011 µM	2.1 µM	CCCCCOC(=O)N1CCN(C(=O)[C@H](CCC(=O)O)NC(=O)c2cc(OC(=O)N3CCCCC3)cc(-c3ccccc3)n2)CC1	1.3
0.0021 µM	2.9 µM	CCCCCOC(=O)N1CCN(C(=O)[C@H](CCC(=O)O)NC(=O)c2cc(CCC(=O)N(C)C)cc(-c3ccccc3)n2)CC1	2.7
0.0026 µM	1.5 µM	CCCCOC(=O)N1CCN(C(=O)[C@H](CCC(=O)O)NC(=O)c2cc(OCC3CCN(C(=O)COC)CC3)cc(-c3ccccc3)n2)CC1	1.4
0.0049 µM	0.69 µM	CCCCCOC(=O)N1CCN(C(=O)[C@H](CCC(=O)O)NC(=O)c2cc(OC(=O)N3CC[C@H](OC)C3)cc(-c3ccccc3)n2)CC1	1
0.0017 µM	0.76 µM	CCCCOC(=O)N1CCN(C(=O)[C@H](CCC(=O)O)NC(=O)c2cc(OC(=O)N3CCOCC3)cc(-c3ccccc3)n2)CC1	0.75
0.035 µM	27 µM	CCCCOC(=O)N1CCN(C(=O)[C@H](CCC(=O)O)NC(=O)c2cc(OCCCC)cc(-c3ccccc3)n2)CC1	18
0.0045 µM	0.64 µM	CCCCCCOC(=O)N1CCN(C(=O)[C@H](CCC(=O)O)NC(=O)c2cc(OCC3CCNCC3)cc(-c3ccccc3)n2)CC1	1.3
0.0042 µM	0.21 µM	CCCCOC(=O)N1CCN(C(=O)[C@H](CCC(=O)O)NC(=O)c2cc(OCC3CCNCC3)cc(-c3ccccc3)n2)CC1	0.37
0.0084 µM	4.5 µM	CCCCCCOC(=O)N1CCN(C(=O)[C@H](CCC(=O)O)NC(=O)c2cc(OCCN)cc(-c3ccccc3)n2)CC1	7.9
0.012 µM	13 µM	CCCCCOC(=O)N1CCN(C(=O)[C@H](CCC(=O)O)NC(=O)c2cc(NCCC)cc(-c3ccccc3)n2)CC1	14
0.054 µM	19 µM	CCOC(=O)N1CCN(C(=O)[C@H](CCC(=O)O)NC(=O)c2cc(N3CCC(CO)CC3)cc(-c3ccccc3)n2)CC1	22
0.0047 µM	3.4 µM	CCCCCOC(=O)N1CCN(C(=O)[C@H](CCC(=O)O)NC(=O)c2cc(NC(=O)NCC(=O)N(C)C)cc(-c3ccccc3)n2)CC1	3.9
0.0035 µM	0.5 µM	CCCCCOC(=O)N1CCN(C(=O)[C@H](CCC(=O)O)NC(=O)c2cc(OC3CCNCC3)cc(-c3ccccc3)n2)CC1	0.64
0.0025 µM	0.24 µM	CCCCOC(=O)N1CCN(C(=O)[C@H](CCC(=O)O)NC(=O)c2cc(OCC3CCN(C)CC3)cc(-c3ccccc3)n2)CC1	0.38
0.0015 µM	0.77 µM	CCCCOC(=O)N1CCN(C(=O)[C@H](CCC(=O)O)NC(=O)c2cc(OC(=O)N3CC[C@@H](OC)C3)cc(-c3ccccc3)n2)CC1	0.97
0.02 µM	7.9 µM	CCCCOC(=O)N1CCN(C(=O)[C@H](CCC(=O)O)NC(=O)c2cc(OCCO)cc(-c3ccccc3)n2)CC1	5.1
0.0083 µM	4.2 µM	CCCCCOC(=O)N1CCN(C(=O)[C@H](CCC(=O)O)NC(=O)c2cc(CCCCOC)cc(-c3ccccc3)n2)CC1	4.5
0.0013 µM	7.4 µM	CCCCCOC(=O)N1CCN(C(=O)[C@H](CCC(=O)O)NC(=O)c2cc(OCC3CCN(C(=O)OCC)CC3)cc(-c3ccccc3)n2)CC1	5.1

Structure (SMILES)	Ki [1]	IC50 [2]	Ratio IC50 [3]
CCCCOC(=O)N1CCN(C(=O)[C@H](CCC(=O)O)NC(=O)c2cc(OC(=O)N(C)C)cc(-c3ccccc3)n2)CC1	0.002 µM	1.1 µM	1.1
